Only some compounds are listed: those with a hit (about 3.5% of all), similar ones and a draw of the others.
TCR-CD3 inh = inhibitors of human TCR-CD3 interaction; TAMRA-labeled TCR probe fluorescence, biochemical; AID 651800; inhibition, % at 9.4 µM; 0.37% of 360,000 active; in the data active means inhibition above about 19%;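 further: recombinant mutant TCR 2C K166C tagged with TAMRA read by polarization; 0% = receptor in buffer alone and 100% = receptor with positive control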
rCAG binder = r(CAG) repeat RNA binding. TO-PRO-1 dye displacement fluorescence. inhibition, % at 3 µM. 1.3% of 370,000 active;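 active means inhibition above the plate cutoff, the mean of all test compounds on that plate plus 3 SD, cut at about 35% in these data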;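 further: 0% = DMSO alone and 100% = 100 µM mitoxantrone as full dye displacement; higher means more dye released from RNA so lower well fluorescence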
mABHD4 FP = inhibitors of mouse ABHD4 | purified mABHD4, FP-Rh probe fluorescence polarization | inhibition, % at 8.92 µM | 0.54% of 370,000 active;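 active means inhibition exceeding the mean over every tested compound plus 3 SD, cut at about 30% in these data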;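 further: 0% = plate median of compound wells and 100% = S159A mutant with DMSO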
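Assay system: mABHD4 protein; medium: HEPES pH 7.0, NaCl, Pluronic buffer; dosing: 8.92 µM, single dose; schedule: 45 min + 60 min at 25 °C; signal: FP readout, ex 525 nm / em 598 nm; read-out: normalized percent inhibition of probe labeling; repeats: single replicate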
PRMT1 inh = PRMT1 (human) inhibition, primary screen; recombinant PRMT1, activity-based probe fluorescence polarization; inhibition, % at 2.79 µM; 1.3% of 370,000 active; Q99873;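 active means inhibition above about 21% made by adding two undisclosed values, limit read from the data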
HTRA1 inh = inhibitors of human serine peptidase HTRA1; Q92743; recombinant HTRA1, FP-rhodamine activity-based probe, fluorescence polarization; inhibition, % at 5.96 µM; 0.5% of 340,000 active; in the data active means inhibition above about 36%;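 further: 0% = enzyme with DMSO and 100% = wells lacking enzyme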
Target sequence (Q92743 whole entry, looked up): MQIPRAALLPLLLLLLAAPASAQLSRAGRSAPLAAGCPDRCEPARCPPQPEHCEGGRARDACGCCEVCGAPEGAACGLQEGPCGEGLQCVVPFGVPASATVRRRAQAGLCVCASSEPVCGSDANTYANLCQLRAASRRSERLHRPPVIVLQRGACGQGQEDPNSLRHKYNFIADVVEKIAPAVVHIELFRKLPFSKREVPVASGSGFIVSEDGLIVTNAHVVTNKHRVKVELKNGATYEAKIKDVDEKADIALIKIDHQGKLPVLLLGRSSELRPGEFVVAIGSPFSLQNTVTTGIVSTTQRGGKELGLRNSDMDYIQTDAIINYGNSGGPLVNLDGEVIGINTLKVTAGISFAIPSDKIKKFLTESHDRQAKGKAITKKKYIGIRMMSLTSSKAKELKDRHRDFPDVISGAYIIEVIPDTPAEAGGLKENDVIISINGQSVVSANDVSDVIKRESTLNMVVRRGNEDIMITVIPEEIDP
SIAE inh = blocks human sialic acid acetylesterase | Q9HAT2 | SIAE FP-Rh probe binding, fluorescence polarization | inhibition, % at 9.66 µM | 0.69% of 370,000 active;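 active means inhibition above a cutoff: mean of compounds within the control limits plus 3 SD of those, cut at about 17% in these data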;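 further: 0% = plate median of compound wells and 100% = probe without SIAE protein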
Numbers without * were called inactive; · = not tested or not shown.

SMILES	TCR-CD3 inh	rCAG binder	mABHD4 FP	PRMT1 inh	HTRA1 inh	SIAE inh
COc1ccccc1NC(=O)CN1CCN(CC(=O)Nc2ccc(Cl)c(C(F)(F)F)c2)CC1	6	-3	-6	-1	-33	-7
O=C(Nc1ccc([N+](=O)[O-])cc1)Nc1ccc(OC(F)F)c(Cl)c1	40*	22	-29	3	-112	-284
COc1ccccc1CCNC(=O)CCSc1nc(-c2ccco2)cc(C(F)(F)F)n1	-9	34	-18	23*	-8	-5
CN1C(=O)c2cccc3c(S(=O)(=O)NCc4ccco4)ccc1c23	-7	4	3	22*	-3	5
CCn1c(N)c(C(=O)NC)sc1=S	8	2	1	25*	11	10
CO[C@@]1(NC(=O)CSCC#N)C(=O)N2C(C(=O)O)=C(CSc3nnnn3C)CS[C@@H]21	-3	52*	-2	10	6	7
O=[N+]([O-])c1ccc(O)c(C=Nc2ccc3nc(-c4ccccc4)[nH]c3c2)c1	7	11	22	-4	8	12
COc1ccccc1NC(=O)NNC(=O)c1ccc(-c2ccccc2)cc1	-1	4	-12	-1	-17	0
CCC(CO)Oc1cc(NCc2ccccc2)c2ncn(C(C)C)c2c1 (stereo not drawn)	0	2	7	1	21	0
CCCC/C=C1/C(c2ccccc2)N(Cc2ccc(OC)cc2OC)C2=NC(c3ccccc3)CC(=O)N21 (stereo not drawn)	·	·	-4	1	·	1
COc1cccc(C(=O)N2CCC(Oc3cccnc3)CC2)c1	·	1	4	0	·	3
CCC(Sc1nc(-c2ccccc2)c(C#N)c(=O)[nH]1)C(=O)Nc1cc(C)on1 (stereo not drawn)	-3	50*	-14	1	-10	-9
CCNC(=S)NNC(=O)CSc1nc2ccccc2c(=O)n1-c1ccc(Cl)cc1	·	13	3	3	·	4
O=c1cc(N2CCN(c3cccc(C(F)(F)F)c3)CC2)[nH]c(=O)n1-c1ccccc1	·	·	-5	-1	·	-4
CCCCCCCCN1CN2Cc3cc(F)ccc3C2CS1(=O)=O (stereo not drawn)	·	3	-9	-1	·	0
O=[N+]([O-])c1ccc(S(=O)Cc2ccccc2)c([N+](=O)[O-])c1 (stereo not drawn)	6	4	7	38*	2	2
O=C(CN1C(=O)N/C(=C\c2ccccc2OCc2ccc(C(=O)O)cc2)C1=O)Nc1ccccc1F	-6	47*	-33	3	-37	-16
COc1ccc(S(=O)(=O)N2CCN(c3cnccn3)CC2)cc1OC	-1	5	-4	21*	1	1
O=C(NCc1ccccc1F)C1C2C=CC3(CN(Cc4ccccc4)C(=O)C13)O2 (stereo not drawn)	·	-1	6	3	·	-5
Nc1ccc(S(=O)(=O)c2cc(O)c3ccccc3c2O)cc1	6	57*	48*	24*	19	1
COC(=O)[C@]12C[C@H](CC(=O)N3CCSCC3)C(=O)N(CCc3ccc(OC)c(OC)c3)C1=C[C@H](C(C)C)O[C@@H]2C1CC1	·	2	-5	5	·	-4
CCCC(C(=O)NC1CCCC1)N(Cc1ccc(F)cc1)C(=O)c1snc(C(N)=O)c1N (stereo not drawn)	1	-3	-8	-1	-6	-1
O=C(CCc1ccccc1)N[C@H]1[C@H](OC(=O)c2cnccn2)CCC[C@@]12C(=O)N(Cc1ccccc1)c1ccccc12	·	2	-1	-2	·	4
CCOc1cc(/C=C2\C(=O)N(CCc3ccc(OC)c(OC)c3)C(C)=C2C(=O)OC)ccc1O	-1	15	17	26*	-2	6
Cc1ccc(S(=O)(=O)N2CCOCC2)cc1NC(=O)CSc1nc(N)cc(=O)[nH]1	0	5	4	23*	-5	0
SMILES	TCR-CD3 inh	rCAG binder	mABHD4 FP	PRMT1 inh	HTRA1 inh	SIAE inh
O=S(=O)(c1sccc1Br)n1c(CN2CCOCC2)nc2ccccc21	·	3	7	1	·	1
O=C(CSc1nnc(Cc2ccccc2)n1Cc1ccco1)NC1CCCC1	-5	7	-27	22*	-4	-15
C=CCN1[C@@H](C)COc2cc(F)ccc2S1(=O)=O	·	1	7	3	·	5
Cc1c(N=Nc2ccc(O)cc2)c(=O)n(-c2ccccc2)n1C	6	1	-4	-1	-1	1
COc1ccccc1NC(=S)OCCN1CCCC12CCC(c1ccccc1)CC2 (stereo not drawn)	·	·	-8	22*	·	0
N#CC1=C(Nc2ccccc2Cl)SC(c2ccccc2O)NC1=O (stereo not drawn)	0	21	5	24*	-1	-3
CCN1CCN(C(=O)c2cc3sccc3n2CC(=O)c2ccccc2)CC1	8	-5	6	1	4	67*
Oc1cc(NCCN2CCOCC2)cc2cccnc12	11	-5	16	21*	8	6
CCCCCn1nnnc1C1(C)CN(S(C)(=O)=O)CC(=O)N1Cc1ccco1 (stereo not drawn)	·	2	3	1	·	-5
O=C(O)c1[nH]c2ccc(Cl)cc2c1CC(=O)N1CCN(C(=O)c2ccco2)CC1	6	26	7	5	-4	6
O=C(CN1C(=O)/C(=C\c2ccco2)SC1=S)Nc1ccc(O)cc1C(=O)O	-4	88*	-21	43*	-5	9
COc1ccc([N+](=O)[O-])c(S(=O)(=O)c2ccccc2)n1	-6	-2	2	25*	·	4
CC(=O)N1CCc2c(sc(NC(=O)C3CC3)c2-c2nc3ccccc3s2)C1	3	18	-3	30*	-31	-21
COc1ccc(NC(=O)/C(Cl)=C(/Cl)S(=O)(=O)Cc2ccccc2)cn1	-7	-2	-14	24*	-9	4
CC(C)CN1C(=O)NC(NS(=O)(=O)c2ccc(N)cc2)(C(F)(F)F)C1=O (stereo not drawn)	-3	1	-4	24*	2	-3
CCN(Cc1cn(Cc2ccccc2)nn1)S(=O)(=O)c1ccc(F)cc1Br	·	1	5	-4	·	4
CCn1c(C(=O)O)c(CC(=O)Nc2cccc(C(F)(F)F)c2)c2ccccc21	-2	35*	-9	1	-34	-2
O=C(O)c1ccc(-c2ccc(/C=N/Nc3ccc([N+](=O)[O-])cc3)o2)cc1	-4	25	32*	-6	-3	-13
COc1ccccc1NC(=S)c1ccccc1	-3	4	-11	23*	2	4
COc1ccc(-c2nnn3c2Cn2c4ccccc4c(=O)n2[C@@H](C)C3)cc1	·	6	-4	-1	·	2
Cc1ccc(C(=O)NCCN2C(=O)C3C4C=CC(C4)C3C2=O)cc1 (stereo not drawn)	·	0	3	-4	·	0
COC(=O)c1cc(C)nc(Sc2ccccc2N)n1	2	3	-1	25*	·	6

Assay outcomes: PubChem BioAssay, The Scripps Research Institute Molecular Screening Center
